# According to ChEMBL document CHEMBL1142241, “Atropisomeric 3-(beta-hydroxyethyl)-4-arylquinolin-2-ones as Maxi-K potassium channel openers” (J Med Chem, 2007):
# Values joined by “and” are separate entries in the source; they are usually repeats but may differ in a detail not shown here. Equal values may be shown once.
# Columns and labels:
# [1] = molecular target: Calcium-activated potassium channel subunit alpha-1 (Homo sapiens) (UniProt Q12791); assay: Activity at human maxi-K hSlo channel expressed in Xenopus oocytes assessed as increase in maxi k current at 10 uM relative to iberiotoxin; assay type: cell-based; settings: Oocyte
# How it was run: (§1)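 Xenopus oocytes injected with 50 ng hSlo cRNA, recorded 2–5 days post-injection. Outward K+ currents evoked from a holding potential of -60 mV over -40 to +140 mV in 20 mV depolarizing steps. Compound applied for 5 min in at least 4–5 oocytes, then 100 nM iberiotoxin for 10 min. Values are % IbTX-sensitive current at peak effect, drug-free control = 100%.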
# [2] = molecular target: Calcium-activated potassium channel subunit alpha-1 (Homo sapiens) (UniProt Q12791); assay: Activity at human maxi-K hSlo channel expressed in Xenopus oocytes assessed as increase in maxi k current at 20 uM relative to iberiotoxin; assay type: cell-based; settings: Oocyte; how it was run: as §1
# [3] = molecular target: Calcium-activated potassium channel subunit alpha-1 (Homo sapiens) (UniProt Q12791); assay: Activity at human maxi-K hSlo channel expressed in Xenopus oocytes assessed as increase in maxi k current at 5 uM relative to iberiotoxin; assay type: cell-based; settings: Oocyte; how it was run: as §1
# Serum = assay: Stability in human serum at 1 mM in 37 degC upto 30 hrs; assay type: ADME, cell-free; settings: 1000 µM
# How it was run: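 Pooled human serum prewarmed 5 min at 37 °C; test agent added from 0.1 M DMSO stock to final 1 mM in serum with 1% DMSO, held at 37 °C. Racemization followed by supercritical fluid chromatography on a chiral column over 30 h.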
# Sequence of Calcium-activated potassium channel subunit alpha-1 (Homo sapiens) (Q12791 whole entry): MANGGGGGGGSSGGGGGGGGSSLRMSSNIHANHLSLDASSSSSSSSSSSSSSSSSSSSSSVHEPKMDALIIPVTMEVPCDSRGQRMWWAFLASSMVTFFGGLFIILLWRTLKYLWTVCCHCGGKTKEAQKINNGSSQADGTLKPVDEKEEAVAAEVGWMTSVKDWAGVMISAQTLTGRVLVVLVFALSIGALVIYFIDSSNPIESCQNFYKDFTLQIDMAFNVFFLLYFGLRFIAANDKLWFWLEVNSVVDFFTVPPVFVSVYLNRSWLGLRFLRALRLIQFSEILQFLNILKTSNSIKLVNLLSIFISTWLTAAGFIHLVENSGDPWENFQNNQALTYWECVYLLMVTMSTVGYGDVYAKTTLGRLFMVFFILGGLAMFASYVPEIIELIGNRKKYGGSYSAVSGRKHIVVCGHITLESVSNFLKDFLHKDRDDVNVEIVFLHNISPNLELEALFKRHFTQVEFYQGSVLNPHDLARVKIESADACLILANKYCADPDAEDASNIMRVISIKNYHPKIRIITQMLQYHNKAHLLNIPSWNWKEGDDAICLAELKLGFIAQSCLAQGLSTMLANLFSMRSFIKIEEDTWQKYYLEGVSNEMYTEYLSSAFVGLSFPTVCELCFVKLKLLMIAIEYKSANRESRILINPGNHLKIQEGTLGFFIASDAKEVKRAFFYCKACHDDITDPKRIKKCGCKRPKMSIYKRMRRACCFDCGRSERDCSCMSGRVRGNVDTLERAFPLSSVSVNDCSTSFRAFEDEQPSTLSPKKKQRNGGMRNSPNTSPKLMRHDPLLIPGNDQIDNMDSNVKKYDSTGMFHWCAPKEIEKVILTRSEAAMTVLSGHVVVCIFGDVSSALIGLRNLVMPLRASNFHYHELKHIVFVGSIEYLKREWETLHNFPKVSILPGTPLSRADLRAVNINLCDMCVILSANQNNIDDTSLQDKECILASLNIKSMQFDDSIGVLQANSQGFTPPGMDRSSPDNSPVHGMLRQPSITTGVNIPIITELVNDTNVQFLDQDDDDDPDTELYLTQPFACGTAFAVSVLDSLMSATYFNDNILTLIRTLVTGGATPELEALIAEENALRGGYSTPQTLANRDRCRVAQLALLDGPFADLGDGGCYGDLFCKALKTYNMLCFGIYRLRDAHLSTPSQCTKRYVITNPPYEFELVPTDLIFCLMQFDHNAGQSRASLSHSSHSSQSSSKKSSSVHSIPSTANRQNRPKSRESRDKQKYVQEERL
SMILES,Activity [1],Activity [2] [%],Activity [3] [%],Stability (Serum)
CCCc1cc(Cl)cc(-c2c(CCO)c(=O)n(C)c3ccc(C(F)(F)F)cc23)c1O,127%,,,
Cn1c(=O)c(CCO)c(-c2cc(Cl)ccc2O)c2cc(C(F)(F)F)ccc21,361% and 184% and 257%,296,,
Cn1c(=O)c(CCO)c(-c2cc(Cl)cc(CC(O)CO)c2O)c2cc(C(F)(F)F)ccc21 (stereo not given),,112,,
Cn1c(=O)c(CCO)c(-c2cc(Cl)cc(CCCO)c2O)c2cc(C(F)(F)F)ccc21,,164,,
CC(C)Cc1cc(Cl)cc(-c2c(CCO)c(=O)n(C)c3ccc(C(F)(F)F)cc23)c1O,,,96.5,
C=C(C)Cc1cc(Cl)cc(-c2c(CCO)c(=O)n(C)c3ccc(C(F)(F)F)cc23)c1O,114%,,,
O=c1[nH]c2ccc(C(F)(F)F)cc2c(-c2cc(Cl)ccc2O)c1CCO [BMS-223131],214% and 292% and 259%,253,,Stable
